Compounds with a hit are over-represented: about 2.9% of the library has one in this group of screens.
NALP1 yeast inh = NALP1 inflammasome inhibitors in reconstituted yeast, colorimetric, S. cerevisiae, triplicate retest; inhibition, % at 10 µM; 0.61% of 280,000 active; AID 2071, 2009; S. cerevisiae NALP1/ASC/caspase-1 growth, X-gal OD620, 72 h; in the data active means inhibition mostly above about 24%, no sharp cut-off; inactive means mostly below about 32%
NALP3 yeast inh = NALP3 inflammasome inhibitors in reconstituted yeast, primary screen, luminescence, uHTS. 0.39% of 330,000 active. Yeast reconstituted NLRP3/ASC/caspase-1, beta-gal luminescence, 24 h. inhibition, % at 10 µM;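 active means inhibition of 50% or more; inactive means inhibition below 50%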;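 further: plate controls were induced DMSO wells for no effect and uninduced yeast grown without galactose for full effect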
IMP-1 inh-1 = IMP-1 metallo-beta-lactamase inhibitors, primary screen, biochemical, epi-absorbance readout, Pseudomonas aeruginosa enzyme; metallo-beta-lactamase IMP-1 (Pseudomonas aeruginosa); 0.45% of 290,000 active; purified IMP-1, nitrocefin hydrolysis, epi-absorbance fluorescence; inhibition, % at 5.6 µM;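 active means inhibition above the mean plus 3 SD of all compounds in the same screening run, cut at about 4.5% in these data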;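 further: 0% = IMP-1 with DMSO and 100% = DMSO wells lacking enzyme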
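Test system: recombinant IMP-1 enzyme, purified / Medium: HEPES buffer pH 7.1 with ZnSO4 and Brij 35 / Doses: single dose, 5.6 µM / Times: 25 °C, 15 min preincubation, 25 min reaction / Detection: Epi-absorbance via hydrolysed-nitrocefin quenching of white-plate fluorescence, 480/530 nm, EDTA stop / Evaluation: percent inhibition from optical density relative to buffer-blank wells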
VIM-2 inh = VIM-2 metallo-beta-lactamase inhibitors, primary screen, biochemical, epi-absorbance readout, Pseudomonas aeruginosa enzyme; 0.89% of 290,000 active; inhibition, % at 5.6 µM; purified VIM-2, nitrocefin hydrolysis, epi-absorbance fluorescence;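 active means inhibition above the mean of all tested compounds plus 3 SD, cutoff set per screening run, cut at about 7.5% in these data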;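 further: red hydrolysis product quenches plate fluorescence so inhibitors raise well fluorescence; 0% = enzyme with DMSO and 100% = DMSO without enzyme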
Mot1-301 SUMO = yeast Mot1-301 growth rescue at high temperature, primary screen, SUMOylation pathway inhibitor project, S. cerevisiae, ATP luminescence, 38.5C; S. cerevisiae Mot1-301 growth rescue; percent above DMSO median, 100 means doubled; AID 2716, 2010; 1% of 320,000 active; growth rescue, % at 18.8 µM;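 active means every valid replicate shows activation above 250% relative to neutral control wells; inactive means the rest, any valid replicate at or below 250%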;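 further: OY570 slx delta 5 strain wells were the positive control but not used for scaling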
PolyA inhibitor = polyadenylation inhibitors in yeast reporter cells, primary screen, luminescence, S. cerevisiae; S. cerevisiae SKY197-pL101 polyadenylation reporter, beta-gal luminescence; efflux-impaired pdr1/pdr3 knockout yeast; score 100 = 6 SD above DMSO; 0.02% of 300,000 active; AID 1875, 2009; activity score, % at 12 µM;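 active means lowest replicate activity score at least 50, where 100 means six control SD above control mean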;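 further: yeast exposed to compound for 9 h at 30 °C; higher score means more reporter readthrough which indicates perturbed polyadenylation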
IMP-1 inh-2 = IMP-1 metallo-beta-lactamase inhibitors, confirmation, selectivity assay for selective VIM-2 inhibitor project, biochemical, epi-absorbance readout, triplicate. shares compounds with VIM-2 inh. purified IMP-1, nitrocefin hydrolysis, epi-absorbance fluorescence. inhibition, % at 5.6 µM. 1,300 tested, under 10 active; call rule not given here;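 further: 0% = enzyme with vehicle and 100% = vehicle without enzyme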
VIM-2 FRET ctr = VIM-2 inhibitors in FRET format, confirmation, artefact control for selective VIM-2 inhibitor project, biochemical, epi-absorbance artifact exclusion. shares compounds with VIM-2 inh. purified VIM-2, CCF2 FRET substrate hydrolysis. inhibition, % at 5.6 µM. 23% of 1,300 active. AID 1857, 2009;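 active means inhibition above the mean of all tested compounds plus 3 SD, cut at about 19% in these data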;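 further: 0% = VIM-2 plus DMSO and 100% = no enzyme wells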
TEM-1 counter = TEM-1 serine beta-lactamase inhibitors, counter-screen for VIM-2 inhibitor project, biochemical, epi-absorbance, HTS; shares compounds with VIM-2 inh; Purified TEM-1, nitrocefin hydrolysis, epi-absorbance fluorescence; inhibition, % at 5.6 µM; 3% of 1,300 active;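 active means inhibition above that campaign's mean inhibition plus 3 SD, cut at about 0.46% in these data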;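 further: 0% = TEM-1 with DMSO and 100% = TEM-1 with 100 µM potassium clavulanate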
Target sequence (P62593 whole entry, looked up): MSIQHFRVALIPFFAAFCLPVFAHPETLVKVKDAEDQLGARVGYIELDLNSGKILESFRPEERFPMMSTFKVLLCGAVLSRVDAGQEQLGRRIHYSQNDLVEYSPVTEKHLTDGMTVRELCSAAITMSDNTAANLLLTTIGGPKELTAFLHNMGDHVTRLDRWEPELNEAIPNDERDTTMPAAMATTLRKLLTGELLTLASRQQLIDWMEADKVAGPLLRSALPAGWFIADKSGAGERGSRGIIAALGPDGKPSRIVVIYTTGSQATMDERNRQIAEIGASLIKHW
VIM-2 inh conf = VIM-2 metallo-beta-lactamase inhibitors, confirmation, biochemical, epi-absorbance, hits shared with IMP-1 screen; shares compounds with VIM-2 inh; purified VIM-2, nitrocefin hydrolysis; inhibition, % at 5.6 µM; 96% of 1,300 active; AID 2187, 2009;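 active means inhibition of the VIM-2 beta-lactamase enzyme above about 11% from the earlier first-round screen, limit read from the data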;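 further: 0% = VIM-2 with DMSO and 100% = buffer wells without enzyme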
* hit, by the source's call; / = no result shown.

SMILES | NALP1 yeast inh | NALP3 yeast inh | IMP-1 inh-1 | VIM-2 inh | Mot1-301 SUMO | PolyA inhibitor | IMP-1 inh-2 | VIM-2 FRET ctr | TEM-1 counter | VIM-2 inh conf
Cc1cc(=O)oc2cc(OCC(=O)OCC(=O)N(C)C3CCS(=O)(=O)C3)ccc12 (stereo unspecified) | -50 | 4 | 0 | 0 | 13 | -14 | / | / | / | /
CC1CC(C)CN(CCCNC(=O)C2CCN(c3ncnc4c3sc3cccc(F)c34)CC2)C1 (stereo unspecified) | / | 0 | -1 | 25* | 0 | -7 | 0 | 3 | -6 | 36*
COc1cnc(-c2ccccn2)nc1Oc1ccccc1Cl | 26 | -14 | -2 | 17* | -8 | -31 | -4 | -26 | -4 | 46*
CC[C@@H]1C/C=C\Cc2ccccc2[C@@H](C(=O)C[C@@H](O)CC(C)=O)OC1=O | / | 14 | / | / | -17 | / | / | / | / | /
COc1ccc(C(=O)OCC(=O)Nc2ccc3c(c2)OCO3)cc1S(=O)(=O)N1CCOCC1 | / | -3 | / | / | / | / | / | / | / | /
Cc1cccc(C)c1NC(=O)COC(=O)c1ccc2c(c1)OCO2 | -14 | 9 | -2 | -2 | 17 | 12 | / | / | / | /
COc1ccc(S(=O)(=O)NCC(c2cccnc2)N2CCN(Cc3ccccc3)CC2)cc1C (stereo unspecified) | 13 | 15 | -4 | -2 | 1 | -4 | / | / | / | /
NS(=O)(=O)c1ccc(CCNC(=O)COc2ccc3c4c(c(=O)oc3c2)CCC4)cc1 | -7 | -1 | -3 | 19* | -2 | 10 | -3 | -4 | -8 | 28*
COc1ccc(C(=O)NC(C)c2ccc(-n3ccnc3)cc2)c(OC)c1OC (stereo unspecified) | 12 | 21 | -2 | 30* | 0 | -5 | -4 | -6 | -7 | 40*
Cc1ccc(C(=O)NC2CCCc3ccccc32)cc1[N+](=O)[O-] (stereo unspecified) | 18 | 16 | -1 | -2 | 22 | 4 | / | / | / | /
COc1cc(/C=N/NC(=O)CCC(=O)Nc2ccc(F)cc2)ccc1O | -11 | -16 | -2 | -1 | -4 | -17 | / | / | / | /
Cc1ccc(-c2nnc3c4ccccc4c(C)nn23)cc1S(=O)(=O)N1CCN(CCO)CC1 | -12 | 29 | -2 | 25* | -7 | -8 | -2 | 14 | -10 | 48*
O=C(NCc1cccc(Cl)c1)c1cccc(OC2CCN(C(=O)C3CC3)CC2)c1 | 27 | 12 | -2 | 25* | -9 | -13 | -2 | -3 | -2 | 4
COc1cc(C)ccc1OCCCOc1ccccc1Cl | 2 | 12 | -3 | -1 | 5 | -8 | / | / | / | /
CCN1CCN(C(=O)CCn2c(=O)c3cccn3c3cccnc32)CC1 | 30 | 3 | -3 | 17* | -2 | 26 | -2 | 2 | -4 | 25*
CCN(CC)c1ncc(C#N)c(N)n1 | -11 | 23 | -2 | -3 | -4 | -1 | / | / | / | /
Cn1nc(-c2ccc(OCC(N)=O)cc2)c2ccccc2c1=O | 14 | 0 | -4 | 13* | 5 | 29 | -2 | 0 | -5 | 30*

From PubChem
